Measured values from ChEMBL document CHEMBL3758114, “Design, synthesis and biological evaluation of N-phenylquinazolin-4-amine hybrids as dual inhibitors of VEGFR-2 and HDAC” (Eur J Med Chem, 2016).

Tests used:
[1] = test system: MCF7; assay: Antiproliferative activity against human MCF7 cells after 48 hrs by MTT assay; type: functional, cell-based; conditions: MCF7, 48 h
[2] = target: Vascular endothelial growth factor receptor 2 (Homo sapiens, UniProt P35968); assay: Inhibition of VEGFR2 (unknown origin) preincubated for 5 mins followed by addition of ATP/gastrin precursor(Tyr87) biotinylated peptide cocktail incubated for 30 mins by ELISA
In short: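 The kit enzyme, 100 ng VEGFR-2 in reaction cocktail, was preincubated with compound dilutions for 5 min at room temperature. The 30 min reaction ran at room temperature and was stopped with EDTA (50 mM, pH 8). Biotinylated peptide was captured on streptavidin wells for 60 min. Phospho-Tyr was detected with anti-pTyr-100 mAb, then HRP anti-mouse IgG, then TMB, read at 450 nm.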

[3] = target: Histone deacetylase; assay: Inhibition of HDAC in human HeLa cell nuclear extracts preincubated for 15 mins followed by addition of Fluor de Lys as substrate for 1 hr by fluorometric assay; type: cell-based
[4] = target: Histone deacetylase 2 (Homo sapiens, UniProt Q92769); assay: Inhibition of HDAC2 (unknown origin) preincubated for 15 mins followed by addition of Fluor de Lys as substrate for 1 hr by fluorometric assay
In short: (§1)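 Each isolated HDAC isoform was incubated with compound at a range of concentrations for 15 min at room temperature. The reaction was then started with Fluor de Lys substrate and run for 1 h at room temperature. Developer was added to stop it. Fluorescence was read at excitation 355 nm and emission 460 nm. The assay was run three independent times.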

[5] = target: T1, Histone deacetylase 8 (Homo sapiens, UniProt Q9BY41); assay: Inhibition of HDAC8 (unknown origin) preincubated for 15 mins followed by addition of Fluor de Lys as substrate for 1 hr by fluorometric assay; in short: as §1
T1 sequence (Q9BY41 whole entry): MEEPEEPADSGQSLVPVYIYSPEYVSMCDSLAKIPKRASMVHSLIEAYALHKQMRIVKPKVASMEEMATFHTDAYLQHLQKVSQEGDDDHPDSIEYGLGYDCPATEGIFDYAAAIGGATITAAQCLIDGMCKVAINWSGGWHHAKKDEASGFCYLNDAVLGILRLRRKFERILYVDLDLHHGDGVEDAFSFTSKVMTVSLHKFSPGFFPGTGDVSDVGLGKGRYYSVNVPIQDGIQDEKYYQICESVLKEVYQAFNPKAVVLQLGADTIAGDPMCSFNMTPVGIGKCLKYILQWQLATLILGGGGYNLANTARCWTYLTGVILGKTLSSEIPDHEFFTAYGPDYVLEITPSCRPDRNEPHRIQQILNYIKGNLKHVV

[6] = target: T2, Protein deacetylase HDAC6 (Homo sapiens, UniProt Q9UBN7); assay: Inhibition of HDAC6 (unknown origin) preincubated for 15 mins followed by addition of Fluor de Lys as substrate for 1 hr by fluorometric assay; in short: as §1
T2 sequence (Q9UBN7 whole entry): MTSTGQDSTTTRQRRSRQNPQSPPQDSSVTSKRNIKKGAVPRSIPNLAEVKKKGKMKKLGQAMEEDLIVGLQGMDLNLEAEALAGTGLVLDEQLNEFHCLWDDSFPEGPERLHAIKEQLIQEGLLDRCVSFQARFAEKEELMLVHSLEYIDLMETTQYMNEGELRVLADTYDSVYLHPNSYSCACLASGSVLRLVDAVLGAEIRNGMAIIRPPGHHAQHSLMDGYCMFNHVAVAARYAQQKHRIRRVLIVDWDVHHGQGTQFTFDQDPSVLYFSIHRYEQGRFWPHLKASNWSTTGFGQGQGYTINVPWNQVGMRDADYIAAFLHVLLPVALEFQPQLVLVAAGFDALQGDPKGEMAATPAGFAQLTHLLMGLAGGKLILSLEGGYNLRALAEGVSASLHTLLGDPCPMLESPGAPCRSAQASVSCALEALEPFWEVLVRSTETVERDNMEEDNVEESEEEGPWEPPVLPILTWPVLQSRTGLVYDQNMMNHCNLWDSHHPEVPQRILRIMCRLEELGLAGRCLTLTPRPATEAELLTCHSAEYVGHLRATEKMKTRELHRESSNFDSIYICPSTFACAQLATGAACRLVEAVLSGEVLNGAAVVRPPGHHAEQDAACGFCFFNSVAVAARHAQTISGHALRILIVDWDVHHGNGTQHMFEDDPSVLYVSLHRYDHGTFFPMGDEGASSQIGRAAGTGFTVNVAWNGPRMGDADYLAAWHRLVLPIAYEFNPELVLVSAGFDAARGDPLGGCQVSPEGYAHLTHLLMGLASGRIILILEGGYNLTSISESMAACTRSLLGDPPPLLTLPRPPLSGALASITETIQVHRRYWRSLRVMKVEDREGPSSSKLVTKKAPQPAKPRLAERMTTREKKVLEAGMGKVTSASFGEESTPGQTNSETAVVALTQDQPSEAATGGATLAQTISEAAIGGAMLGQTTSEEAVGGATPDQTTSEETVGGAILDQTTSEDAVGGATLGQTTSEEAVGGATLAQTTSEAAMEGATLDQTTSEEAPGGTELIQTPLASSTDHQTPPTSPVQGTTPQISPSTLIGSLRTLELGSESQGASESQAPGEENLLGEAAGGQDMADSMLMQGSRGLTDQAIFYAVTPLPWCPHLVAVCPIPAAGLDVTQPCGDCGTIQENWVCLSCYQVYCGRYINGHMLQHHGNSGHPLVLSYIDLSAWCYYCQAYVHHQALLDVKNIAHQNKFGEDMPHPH

[7] = target: Histone deacetylase 1 (Homo sapiens, UniProt Q13547); assay: Inhibition of HDAC1 (unknown origin) preincubated for 15 mins followed by addition of Fluor de Lys as substrate for 1 hr by fluorometric assay; in short: as §1
Chain of Histone deacetylase 1 (Q13547 whole entry): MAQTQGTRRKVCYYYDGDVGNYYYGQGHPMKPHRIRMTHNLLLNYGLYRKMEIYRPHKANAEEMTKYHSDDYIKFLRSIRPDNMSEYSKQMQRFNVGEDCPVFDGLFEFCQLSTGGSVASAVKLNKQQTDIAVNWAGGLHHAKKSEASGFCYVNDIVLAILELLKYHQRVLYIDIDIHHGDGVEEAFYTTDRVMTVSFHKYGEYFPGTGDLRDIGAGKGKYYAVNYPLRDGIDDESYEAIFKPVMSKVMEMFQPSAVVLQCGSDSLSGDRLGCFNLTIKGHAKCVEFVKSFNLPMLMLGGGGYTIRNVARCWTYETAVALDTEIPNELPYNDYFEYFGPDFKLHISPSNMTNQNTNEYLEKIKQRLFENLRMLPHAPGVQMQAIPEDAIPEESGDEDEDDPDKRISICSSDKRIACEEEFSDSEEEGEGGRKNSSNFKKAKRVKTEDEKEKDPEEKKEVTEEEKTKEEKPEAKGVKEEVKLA

Chain of Vascular endothelial growth factor receptor 2 (P35968 whole entry): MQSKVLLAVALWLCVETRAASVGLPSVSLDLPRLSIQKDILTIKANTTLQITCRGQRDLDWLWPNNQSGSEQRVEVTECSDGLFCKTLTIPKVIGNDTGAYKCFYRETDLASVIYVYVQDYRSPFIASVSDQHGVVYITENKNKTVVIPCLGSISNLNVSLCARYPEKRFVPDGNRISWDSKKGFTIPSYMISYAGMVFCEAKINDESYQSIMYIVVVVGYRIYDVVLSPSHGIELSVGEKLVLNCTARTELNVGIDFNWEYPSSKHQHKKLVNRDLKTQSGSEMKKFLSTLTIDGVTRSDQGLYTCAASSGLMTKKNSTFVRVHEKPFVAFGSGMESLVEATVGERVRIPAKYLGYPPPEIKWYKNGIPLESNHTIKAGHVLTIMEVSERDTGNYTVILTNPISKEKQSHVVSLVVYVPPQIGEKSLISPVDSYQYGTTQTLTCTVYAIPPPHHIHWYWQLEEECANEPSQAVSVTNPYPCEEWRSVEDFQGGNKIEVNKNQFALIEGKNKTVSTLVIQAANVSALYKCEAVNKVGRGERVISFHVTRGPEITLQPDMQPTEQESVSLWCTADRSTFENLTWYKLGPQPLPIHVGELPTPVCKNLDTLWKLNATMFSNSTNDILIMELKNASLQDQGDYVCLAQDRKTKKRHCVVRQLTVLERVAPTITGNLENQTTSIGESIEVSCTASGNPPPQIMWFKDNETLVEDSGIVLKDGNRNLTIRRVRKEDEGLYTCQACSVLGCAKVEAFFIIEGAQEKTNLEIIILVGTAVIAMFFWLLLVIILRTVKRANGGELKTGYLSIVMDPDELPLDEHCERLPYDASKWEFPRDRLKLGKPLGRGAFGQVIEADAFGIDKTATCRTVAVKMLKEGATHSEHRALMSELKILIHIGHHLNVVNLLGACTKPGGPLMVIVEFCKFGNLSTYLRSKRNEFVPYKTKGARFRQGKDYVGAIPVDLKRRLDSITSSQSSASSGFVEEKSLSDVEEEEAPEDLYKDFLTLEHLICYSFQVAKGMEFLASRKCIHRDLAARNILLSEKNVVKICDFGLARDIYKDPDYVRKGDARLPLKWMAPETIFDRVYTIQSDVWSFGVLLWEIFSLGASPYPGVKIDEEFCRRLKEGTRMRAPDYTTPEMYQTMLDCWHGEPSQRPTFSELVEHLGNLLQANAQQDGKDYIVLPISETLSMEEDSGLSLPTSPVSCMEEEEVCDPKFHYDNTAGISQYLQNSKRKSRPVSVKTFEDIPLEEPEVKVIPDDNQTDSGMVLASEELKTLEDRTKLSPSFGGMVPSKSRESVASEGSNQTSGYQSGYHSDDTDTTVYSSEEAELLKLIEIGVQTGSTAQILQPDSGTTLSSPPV
Chain of Histone deacetylase 2 (Q92769 whole entry, canonical isoform): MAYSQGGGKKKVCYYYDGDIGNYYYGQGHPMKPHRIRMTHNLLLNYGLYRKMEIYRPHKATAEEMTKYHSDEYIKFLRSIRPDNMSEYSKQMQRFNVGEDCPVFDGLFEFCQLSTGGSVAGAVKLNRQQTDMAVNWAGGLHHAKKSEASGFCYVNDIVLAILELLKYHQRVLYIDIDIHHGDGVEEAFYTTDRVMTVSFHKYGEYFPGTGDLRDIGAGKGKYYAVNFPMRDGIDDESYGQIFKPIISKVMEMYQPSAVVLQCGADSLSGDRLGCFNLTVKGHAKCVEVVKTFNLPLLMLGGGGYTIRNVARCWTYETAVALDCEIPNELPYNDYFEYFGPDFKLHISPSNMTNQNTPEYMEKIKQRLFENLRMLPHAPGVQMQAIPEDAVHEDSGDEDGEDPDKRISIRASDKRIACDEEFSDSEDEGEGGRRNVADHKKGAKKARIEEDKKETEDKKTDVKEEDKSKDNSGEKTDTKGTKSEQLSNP

Row | SMILES | IC50 [1] [nM] | IC50 [2] [nM] | IC50 [3] [nM] | IC50 [4] [nM] | IC50 [5] [nM] | IC50 [6] [nM] | IC50 [7] [nM]
1 | COc1cc2ncnc(Nc3ccc(Cl)cc3)c2cc1OCCCC(=O)NO | 85000 | 182 | 698 | – | – | – | –
2 | COc1cc2ncnc(Nc3ccc(F)cc3)c2cc1OCCCCCCC(=O)NO | 2400 | 270 | 8.5 | – | – | – | –
3 | COc1cc2ncnc(Nc3ccc(Cl)cc3)c2cc1OCCCCC(=O)NO | 61000 | 220 | 132 | – | – | – | –
4 | COc1cc2ncnc(Nc3ccc(Br)cc3)c2cc1OCCCCCC(=O)NO | 3500 | 153 | 12 | – | – | – | –
5 | COc1cc2ncnc(Nc3ccccc3F)c2cc1OCCCCC(=O)NO | > 100000 | 840 | 554 | – | – | – | –
6 | COc1cc2ncnc(Nc3ccccc3F)c2cc1OCCCCCC(=O)NO | 84000 | 918 | 145 | – | – | – | –
7 | COc1cc2ncnc(Nc3ccccc3Cl)c2cc1OCCCCCC(=O)NO | 15000 | 685 | 29 | – | – | – | –
8 | COc1cc2ncnc(Nc3ccc(Cl)cc3)c2cc1OCCCCCC(=O)NO | 4000 | 313 | 11 | – | – | – | –
9 | COc1cc2ncnc(Nc3ccccc3Cl)c2cc1OCCCCCCC(=O)NO | 7800 | 364 | 18 | – | – | – | –
10 | COc1cc2ncnc(Nc3ccccc3F)c2cc1OCCCCCCC(=O)NO | 15000 | 754 | 32 | – | – | – | –
11 | COc1cc2ncnc(Nc3ccc(F)cc3)c2cc1OCCCCCC(=O)NO | 18000 | 524 | 29 | – | – | – | –
12 | COc1cc2ncnc(Nc3ccccc3Br)c2cc1OCCCCCCC(=O)NO | 2600 | > 10000 | 8.8 | – | – | – | –
13 | COc1cc2ncnc(Nc3ccc(F)cc3)c2cc1OCCCC(=O)NO | > 100000 | 376 | 1340 | – | – | – | –
14 | COc1cc2ncnc(Nc3ccccc3Br)c2cc1OCCCCC(=O)NO | 33000 | > 10000 | 74 | – | – | – | –
15 | COc1cc2ncnc(Nc3ccccc3F)c2cc1OCCCC(=O)NO | > 100000 | 865 | 673 | – | – | – | –
16 | O=C(CCCCCCC(=O)Nc1ccccc1)NO [VORINOSTAT] | – | > 10000 | – | – | – | – | –

Next, values leading:

Row | IC50 [1] [nM] | IC50 [2] [nM] | IC50 [3] [nM] | IC50 [4] [nM] | IC50 [5] [nM] | IC50 [6] [nM] | IC50 [7] [nM] | SMILES
17 | 17000 | > 10000 | 31 | – | – | – | – | COc1cc2ncnc(Nc3ccccc3Br)c2cc1OCCCCCC(=O)NO
18 | 1700 | 215 | 3.2 | – | – | – | – | COc1cc2ncnc(Nc3ccc(Cl)cc3)c2cc1OCCCCCCC(=O)NO
19 | 36000 | 59 | 68 | – | – | – | – | COc1cc2ncnc(Nc3ccc(Br)cc3)c2cc1OCCCCC(=O)NO
20 | 74000 | 455 | 139 | – | – | – | – | COc1cc2ncnc(Nc3ccc(F)cc3)c2cc1OCCCCC(=O)NO
21 | 850 | 74 | 2.2 | 3.3 | 4.6 | 16.4 | 1.8 | COc1cc2ncnc(Nc3ccc(Br)cc3)c2cc1OCCCCCCC(=O)NO
22 | 52000 | 98 | 545 | – | – | – | – | COc1cc2ncnc(Nc3ccc(Br)cc3)c2cc1OCCCC(=O)NO
23 | > 100000 | 857 | 1255 | – | – | – | – | COc1cc2ncnc(Nc3ccccc3Cl)c2cc1OCCCC(=O)NO
24 | – | – | 840 | – | – | – | – | COc1cc2ncnc(Nc3ccccc3Br)c2cc1OCCCC(=O)NO
25 | 78000 | 832 | 128 | – | – | – | – | COc1cc2ncnc(Nc3ccccc3Cl)c2cc1OCCCCC(=O)NO
